Results pooled from the literature.
Compare with care: the assays were run in different laboratories.
Target: Serine/threonine-protein kinase 26 (STK26, Homo sapiens, UniProt Q9P289)

| Compound | assay | setting | quantity | result |
| --- | --- | --- | --- | --- |
| Cc1c(NC(=O)c2cc(C(N)=O)nc3cc(F)ccc23)c(C(F)(F)F)nn1Cc1ccc(C#N)cc1 | cell-free assay, competition with immobilised ligand | 1 µM | remaining binding | 95% |
| Cc1ccc(C(=O)Nc2ccc(CN3CCN(C)CC3)c(C(F)(F)F)c2)cc1C#Cc1cnc2cccnn12 | enzyme activity, inhibitor | 23.5 nM | remaining activity | 86% |
| Cc1cc(NC(=O)c2cccc3cc(-c4cccc5[nH]nc(N)c45)ccc23)ccc1F | enzyme activity, inhibitor | 0.1 µM | activity vs control | 107% |
| COc1cc(-c2cc(-c3ccc(N4CCNCC4)cc3)cnc2N)cc(OC)c1OC | enzyme activity, inhibitor | 1 µM | inhibition | 1% |
| Cc1nccc(COC(=O)N2C[C@@H]3[C@@H](CNC(=O)c4ccc5[nH]nnc5c4)[C@@H]3C2)n1 | cell-free assay, competition with immobilised ligand | 1 µM | remaining binding | 77% |
| Cn1c2c(c3ccccc31)C(C#N)C(C)(C)NC2=O (stereo not shown) | thermal stability, DSF | 10 µM | ΔTm | 1.9 °C |
| CN(c1nccc(-c2cnn3ncccc23)n1)C1CC1 | cell-free assay | 1 µM | remaining signal | 100% |
| CN(C)C1CCN(CC#Cc2nn(C3CCCC3)c3nc(NCc4ccccc4)ncc23)C1 (stereo not shown) | enzyme activity, inhibitor, FRET | 0.1 µM | inhibition | 9% |
| O=C1NC(c2ccccn2)Sc2ccccc21 (stereo not shown) | cell-free assay, competition with immobilised ligand | 1 µM | remaining binding | 80% |
| F[C@@H]1CCN(c2nccc(-c3cnn4ncccc34)n2)C1 | cell-free assay | 1 µM | remaining signal | 100% |
| CNCc1ccccc1-c1csc([C@@H](C)Nc2nc(C)nc3cc(OC)c(OC)cc23)c1 | cell-free assay, competition with immobilised ligand | 1 µM | remaining binding | 99% |
| Oc1cccc(-c2nc(N3CCOCC3)c3oc4ncccc4c3n2)c1 | cell-free assay | 0.5 µM | remaining signal | 98.6% |
| FC(F)(F)Oc1cccc(-c2cnc3ccc(-c4ccncc4)nn23)c1 | enzyme activity, inhibitor, radiometric | 1 µM | activity vs control | 96% |
| CCCCNc1ncc2c(-c3ccc(F)cc3)nn(C[C@H]3CC[C@H](N)CC3)c2n1 | target engagement in cells, inhibitor, chemoproteomics | 20 mM | inhibition | 1.8% |
| C[C@H]1CCN(c2nccc(-c3cnn4ncccc34)n2)C1 | cell-free assay | 1 µM | remaining signal | 73% |
| COc1cccc(CNC(=O)c2nc3scc(COCc4ccc(C(=O)O)cc4)c3c(=O)[nH]2)c1 | cell-free assay, competition with immobilised ligand | 1 µM | remaining binding | 72.2% |
| CC(C)(C)C(=O)c1sc(NC2CCCCC2)nc1N | enzyme activity, inhibitor | 10 µM | remaining activity | 90% |
| CC1(C)NC(=O)c2[nH]c3c(Cl)c(Cl)ccc3c2C1C#N (stereo not shown) | thermal stability, DSF | 10 µM | ΔTm | 2.4 °C |
| CCC(=O)N[C@H]1CC[C@@H](C(=O)N(C)c2ccc(-c3nc4ccccc4o3)cc2)C1 | cell-free assay, competition with immobilised ligand | 1 µM | remaining binding | 76% |
| COc1cc2ncnc(Nc3ccc(Oc4ccccc4)c(C)c3C)c2cc1OC | enzyme activity, inhibitor | 1 µM | inhibition | 21% |
| COc1cc(/C=C/C(=O)CC(=O)/C=C/c2ccc(O)c(OC)c2)ccc1O | enzyme activity, inhibitor | 1 µM | activity vs control | 75% |
| N#CC1(c2ccccn2)CCN(Cc2cc(C(=O)N3CCCC3)c(=O)n3ccccc23)CC1 | cell-free assay, competition with immobilised ligand | 1 µM | remaining binding | 100% |
